The test system of series [1] is IA walls at ACA‐OA bifurcation. Put plainly: In vivo vascular permeability assay. Set-up: species or system Sprague–Dawley rats. The note with it: day 7, BAPN. The procedure, abridged:
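Rats after IA induction, with 3-aminopropionitrile to facilitate formation, dosed p.o. once daily from just after surgery; vehicle 0.5% methylcellulose. On day 7, under deep anaesthesia, Evans blue (45 mg·kg−1) injected intra-arterially via the right common carotid (proximal side clamped), then 4% paraformaldehyde perfusion. Age-matched Sprague–Dawley rats served as controls. Frozen sections imaged confocally (ex 620/em 680 nm); stained area thresholded, particles >4 pixel square counted.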

The target of series [2] is S1P1 receptors expressed on HCtAEC (Homo sapiens, UniProt P21453). Put plainly: S1P1 receptor internalization assay. To be noted: mean ± SEM, n = 5. It counts as cell-based. In outline:
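HCtAECs (10^5 per well) seeded overnight, then exposed for 1 h at 37°C to test compound diluted in serum-free defined medium. Cells washed in ice-cold PBS and detached with Accutase. Staining with mouse anti-S1P1 (30 min on ice), then PE anti-mouse IgG; IgG2b isotype control; dead cells excluded by 7-AAD or SYTOX Blue. Isotype-subtracted geoMFI normalized to vehicle, expressed as % of control.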

The test system of another series is hS1P1. The note with it: S1P2, S1P3, S1P4 versus S1P1/S1P5; ref Yamamoto et al., 2014; cited from earlier work.
The subject of a further series is THP‐1 cells. Put plainly: Chemotaxis assay. Type of series: cell-based, human. The note with it: 100 nM ASP4058, MCP‐1 10 ng·mL^−1, 3 h. The procedure, abridged:
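Migrated-cell Transwell assay (5.0 μm pore) without an endothelial layer. Test compound diluted in RPMI 1640 with 0.1% fatty-acid-free BSA; compound or vehicle (0.1% DMSO) added to both compartments. THP-1 cells (5 × 10^5 per well) added to the upper and MCP-1 (10 ng·mL−1) to the lower compartment simultaneously. After 3 h at 37°C, migrated cells quantified by ATP-based luminescence; duplicates.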

The conditions of series [3]: rats, oral, 14 days at 0.1 mg·kg^−1; ref Yamamoto et al., 2014; cited from earlier work.
For series [4], the system named is THP‐1 cells across HCtAEC monolayer. Put plainly: Trans‐endothelial migration assay. Type of series: cell-based, human. The note with it: MCP‐1 100 ng·mL^−1, 3 h. The procedure, abridged:
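HCtAECs (10^5 per well) grown overnight on Transwell inserts (5.0 μm pore) in growth medium. Compound in serum-free defined medium, or vehicle (0.1% DMSO), added to both compartments. At the same time, THP-1 cells (5 × 10^5) added above and MCP-1 (100 ng·mL−1) below. After 3 h at 37°C, migrated cells quantified by ATP luminescence. Antagonist co-added with 100 nM agonist; duplicates.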

Series [5] has as its system lymphocytes / monocytes in peripheral blood. Description: Peripheral blood lymphocyte and monocyte count in rat IA model. It counts as in vivo, Sprague–Dawley rats. The note with it: rats. The procedure, abridged: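 Oral dosing after IA induction. Agonist suspended in 0.5% methylcellulose; antagonist suspended in 5% arabic gum and given twice daily. Peripheral lymphocyte and monocyte counts taken after the dosing period (4 weeks for the antagonist).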

Series [6] deals with intracranial aneurysm (IA). Put plainly: Non‐human primate model of IAs. It counts as in vivo. The note with it: Macaca fascicularis, 0.1 mg·kg^−1 once daily, 52 weeks, n = 3. The procedure, abridged: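 Female Macaca fascicularis (11 years old, 3.4 kg average), held under a 12 h light–dark cycle. IAs induced by two-step surgery at a 2 week interval. Test compound given once daily. At 52 weeks, five intracranial bifurcation sites per animal examined for IA formation, scored as breakage of the lamina elastica.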

The next series relates to HCtAEC monolayer. Put plainly: Permeability assay. To be noted: for effect on the ASP4058‐mediated inhibition of endothelial permeability: ASP4058 100 nM, TASP0277308 pretreated 1 h, EHop‐016 30 min. Type of series: cell-based, human. The procedure, abridged:
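HCtAECs (10^5 per well) grown overnight on collagen-coated Transwell inserts (0.4 μm pore) in growth medium, then overnight in serum-free defined medium. Compound or vehicle (0.1% DMSO) added to both compartments for 1 h. 250 μg·mL−1 FITC-dextran (2000 kDa) then added to the upper compartment; diffusion into the lower compartment read after 1 h (ex 490/em 520 nm). Antagonist pretreatment 1 h or Rac inhibitor 30 min, before 100 nM agonist. Duplicates, 37°C.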

Series [7] addresses S1P1 receptors in HCtAECs (Homo sapiens, UniProt P21453). Description: cAMP assay. Type of series: cell-based. In outline:
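HCtAECs seeded at 2 × 10^4 per well and kept overnight. Test compound diluted in HBSS (pH 7.2) containing 5 mM HEPES (pH 7.5), 0.1% fatty-acid-free BSA and 0.5 mM IBMX. Cells stimulated with 1 μM forskolin plus compound for 20 min at 37°C. Lysis in HEPES/CaCl2/Triton X-100 buffer; cAMP measured with a LANCE cAMP kit. Duplicates.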
Background: cAMP levels reflect the balance of adenylyl cyclase and phosphodiesterase activity.

Series [8] can be described thus: Plasma concentration of ASP4058 in rat aneurysm model. It counts as in vivo, rats. The procedure, abridged: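 Rats dosed orally at 0.01 mg·kg−1 for 12 weeks. Plasma collected just before and 1, 2, 4, 8 and 24 h after the last dose. Plasma separated by centrifugation and stored at −20°C or lower. Samples prepared by protein precipitation and quantified by HPLC–tandem mass spectrometry.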

A further series can be described thus: Systemic blood pressure. To be noted: rats. It counts as in vivo, Sprague–Dawley rats. In outline: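 Oral dosing after IA induction, vehicle 0.5% methylcellulose. Blood pressure measured in conscious rats by tail-cuff, without anaesthesia. Systolic, mean and diastolic values each taken as the mean of at least three measurements.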
Series [9] deals with intracranial aneurysm (IA). Put plainly: Rat IA model, histological analysis of induced IAs. Type of series: in vivo, Sprague–Dawley rats. The note with it: for growth (size) of induced IAs: KRP‐203 0.01 and BAF312 0.3 mg·kg^−1 daily. In outline: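 IA induced at the right ACA-OA bifurcation, contralateral to carotid ligation. Rats randomized and given test compound p.o. (suspended in 0.5% methylcellulose) throughout. Specimens prepared at 12 weeks; 5 μm sections immunostained. Aneurysm size and infiltrating macrophage number assessed.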

The mark [10] stands for this setting: p.o., 12 weeks after IA induction.
The mark [11] stands for this setting: KRP‐203 0.01 or BAF312 0.3 mg·kg^−1, 4 weeks after IA induction.
Where [12] appears, read: TASP0277308 100 or 300 mg·kg^−1 p.o. twice daily, 4 weeks.
Where [13] appears, read: rats, TASP0277308 100 or 300 mg·kg^−1 p.o. twice daily, 4 weeks, BAPN.

Where “and” joins values, the source holds several entries; their conditions need not be identical. Identical values can stand only once.

In general, IC50 refers to the concentration needed to halve the response being measured.

S1P1 receptors expressed on HCtAEC, sequence (P21453 whole entry): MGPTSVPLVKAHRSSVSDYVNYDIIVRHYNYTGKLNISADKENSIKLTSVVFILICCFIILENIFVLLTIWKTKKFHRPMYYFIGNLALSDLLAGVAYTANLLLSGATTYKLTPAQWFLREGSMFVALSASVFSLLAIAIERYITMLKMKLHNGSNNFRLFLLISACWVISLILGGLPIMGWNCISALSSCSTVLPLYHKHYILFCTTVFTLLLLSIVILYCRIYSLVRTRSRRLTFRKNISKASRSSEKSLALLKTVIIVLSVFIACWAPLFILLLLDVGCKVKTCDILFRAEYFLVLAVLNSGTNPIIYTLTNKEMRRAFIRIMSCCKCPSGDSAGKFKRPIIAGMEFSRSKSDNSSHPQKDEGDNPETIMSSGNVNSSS
S1P1 receptors in HCtAECs, sequence (P21453 whole entry): as above

Regarding `C[C@H](Oc1ccc(-c2nc(-c3ccc4[nH]cnc4c3)no2)cc1C(F)(F)F)C(F)(F)F.Cl` [ASP4058, 5‐{5‐[3‐(trifluoromethyl)‐4‐{[(2S)‐1,1,1‐trifluoropropan‐2‐yl]oxy}phenyl]‐1,2,4‐oxadiazol‐3‐yl}‐1H–benzimidazole hydrochloride], the “Evans blue leakage (stained area) at the ACA‐OA bifurcation after IA induction” value in [1] (rats, 0.1 mg·kg^−1 p.o. once daily) was “almost complete suppression”. In addition, the “Evans blue leakage (stained area) at the ACA‐OA bifurcation after IA induction” value in [1] (rats, 0.01, 0.1 mg·kg^−1 p.o. once daily) is reported as “dose‐dependently ameliorated”. For the same molecule, in series [2] (100 nM ASP4058, 1 h), the “S1P1 receptor expression level on HCtAECs (surface, δ geoMFI)” value was 86 ± 14 % of control. Also, the “S1P1 receptor expression level on HCtAECs (surface, δ geoMFI)” value in [2] (1000 nM ASP4058, 1 h) is reported as 23 ± 4.3 % of control. In addition, the “potency for other S1P receptor subtypes relative to S1P1 and S1P5 (times less)” value with hS1P1 is recorded as “at least 100 times”. For the same molecule, the “MCP‐1‐dependent migration (chemotaxis) of THP‐1 cells without HCtAEC monolayer” value with THP‐1 cells was “failed to inhibit”. In addition, in [3], the “plasma concentration at the maximum” value is 16.4 ± 0.463 ng/mL and the “plasma concentration at the maximum (equivalent)” value is reported as 37.1 ± 1.05 nM. The “MCP‐1‐induced trans‐endothelial migration of THP‐1 cells” value in series [4] was “concentration‐dependently inhibited”. The peripheral lymphocyte number result in series [5] (ASP4058 0.01 mg·kg^−1 p.o., 12 weeks) is given as “did not decrease”. Further, the “monocyte count in peripheral blood” value in series [5] (ASP4058 p.o., 12 weeks after IA induction) was “without significantly influencing”. Also, in [5] (setting [10]), the “dose at which the decrease in lymphocyte count reached a plateau” value was 0.1 mg/kg and the “dose suppressing the lymphocyte number in peripheral blood” value is reported as “higher than 0.03 mg·kg^−1”. In addition, in [6], the “IA formation compared with the vehicle‐treated group” value was “tended to be suppressed”. Further, the “leakage of FITC‐dextran (2000 kDa) across the endothelial monolayer” value in the series on HCtAEC monolayer (10 nM ASP4058, 1 h treatment, 1 h diffusion, concentration‐dependent) is recorded as “statistically significant inhibition”. Besides, in series [7], the midpoint of inhibition, the IC50, lay at 2.1 nM. The “Plasma concentration, 4 h” value in series [8] (0.01 mg·kg^−1, 12 weeks, 4 h after last administration, mean ± SEM, n = 3) stood at 8.8 ± 1.6 nM. Moreover, the “Plasma concentration, 24 h” value in series [8] (0.01 mg·kg^−1, 12 weeks, 24 h after last administration, mean ± SEM, n = 3) is 4.5 ± 0.6 nM. Moreover, the “Plasma concentration, Pre” value in [8] (0.01 mg·kg^−1, 12 weeks, just before last administration, mean ± SEM, n = 3) was 5.4 nM and 5.4 ± 0.7 nM. In series [8] (plasma, oral, 0.01 mg·kg^−1), this molecule came in with a concentration at 1 h of 6.3 ± 0.9 nM, a concentration at 2 h of 4.9 ± 1.6 nM, a concentration at 4 h of 8.8 nM and a concentration at 8 h of 7.9 ± 1.4 nM. The molecule also had a concentration at 24 h in series [8] (plasma, oral, 0.01 mg·kg^−1) of 4.5 nM. In the series “Systemic blood pressure” (ASP4058 0.1 mg·kg^−1 started 1 week after induction, measured at 7 weeks), the blood pressure result was “without affecting the blood pressure”. In addition, in “Systemic blood pressure” (ASP4058 p.o. for 12 weeks after IA induction), the systemic blood pressure entry is “without significantly influencing”. In addition, the “IA development measured by the size of the IA induced” value in series [9] (rat model, p.o. during entire period of IA induction, 12 weeks) is “dose‐dependently suppressed IA development”. In [9] (rat model, p.o. during whole period, 12 weeks), the “incidence of IAs” value is on record as “did not affect the incidence”. In [9] (rat model, p.o., 12 weeks), the “dose at which the suppressive effect on the size of the IA was observed” value was 0.01 mg/kg. The “macrophage infiltration in the lesion” value in [9] (rat model, p.o., 12 weeks after induction) is listed as “inhibited the macrophage infiltration”. The “expression of MCP‐1 in the IA lesion” value in series [9] (rats, ASP4058 0.03 mg·kg^−1, immunostaining) is “almost completely suppressed”. The “IA‐associated degenerative change of the media (thinning of smooth muscle layer)” value in series [9] (rats, ASP4058 0.03 mg·kg^−1, α‐SMA staining, 12 weeks) is “ameliorated the IA‐associated degenerative change of the media”. For the same molecule, the “enlargement of pre‐existing aneurysm” value in series [9] (rats, ASP4058 0.1 mg·kg^−1 once daily started 1 week after IA induction, examined at 7 weeks, BAPN) is on record as “significantly inhibited the enlargement”.
Turning to `CCc1cc(/C(C)=N/OCc2ccc(C3CCCCC3)c(C(F)(F)F)c2)ccc1CN1CC(C(=O)O)C1` [BAF312, 1‐{4‐[(1E)‐N‐{[4‐cyclohexyl‐3‐(trifluoomethyl)benzyl]oxy}ethanimidoyl]‐2‐ethylbenzyl}azetidine‐3‐carboxylic acid, reference compound], the systemic blood pressure result in the series “Systemic blood pressure” (setting [11]) is on record as “without influencing”. The “growth (size) of induced IAs” value in series [9] (rats, 4 weeks, BAPN) is given as “significantly suppressed the growth”.
Consider `CCn1c2ccccc2c2cc(Nc3ccnc(NCCCN4CCOCC4)n3)ccc21` [EHop‐016], for which the “effect on the ASP4058‐mediated inhibition of endothelial permeability” value in the series on HCtAEC monolayer is “ameliorated the effect of ASP4058 on permeability”.
As for `Cl.NC(CO)(CO)CCc1ccc(Sc2cccc(OCc3ccccc3)c2)cc1Cl` [KRP‐203, 2‐amino‐2‐[2‐(4‐{[3‐(benzyloxy)phenyl]sulfanyl}‐2‐chlorophenyl)ethyl]propane‐1,3‐diol hydrochloride, reference compound], the systemic blood pressure entry in “Systemic blood pressure” (setting [11]) is given as “without influencing”. Further, the “growth (size) of induced IAs” value in [9] (rats, 4 weeks, BAPN) is recorded as “significantly suppressed the growth”.
On to `CCn1c(Oc2cccc(N3CCN(C)CC3)c2)nnc1[C@@H](C)NS(=O)(=O)c1ccc(Cl)c(Cl)c1` [TASP0277308, 3,4‐dichloro‐N‐[(1R)‐1‐{4‐ethyl‐5‐[3‐(4‐methylpiperazin‐1‐yl)phenoxy]‐4H‐1,2,4‐triazol‐3‐yl}ethyl]benzenesulfonamide, reference compound], for which, in series [5] (setting [12]), the peripheral lymphocyte count result is recorded as “potently decreased” and the peripheral monocyte count entry was “without influencing”. Further, the “effect on the ASP4058‐mediated inhibition of endothelial permeability” value with HCtAEC monolayer is “reversed”. The systemic blood pressure result in the series “Systemic blood pressure” (setting [12]) was “without influencing”. In series [9] (setting [13]), the “macrophage infiltration in IA lesions” value is “did not suppress” and the “size of the IA” value is “did not suppress either the macrophage infiltration in IA lesions or reduce the size”.
On to `CCCCCCCCc1ccc(CCC(N)(CO)CO)cc1.Cl` [fingolimod, 2‐amino‐2‐[2‐(4‐octylphenyl)ethyl]propane‐1,3‐diol hydrochloride, reference compound], for which the systemic blood pressure entry in the series “Systemic blood pressure” (fingolimod for 4 weeks after IA induction) is “without influencing”. In series [9] (rats, fingolimod daily during whole period, 4 weeks, BAPN), the “size of IAs induced” value is “significantly exacerbated the IA size”.

(Values after PMC5466536 (British Journal of Pharmacology, 2017).)
